Reference: ChEMBL document CHEMBL1132594, “Discovery of 6-oxo-3-(2-phenylpyrazolo[1,5-a]pyridin-3-yl)-1(6H)- pyridazinebutanoic acid (FK 838): a novel non-xanthine adenosine A1 receptor antagonist with potent diuretic activity” (J Med Chem, 1999)
≈ marks a conversion by molar mass, not a printed value.

Assays:
Rattus norvegicus [1] = experiment: Diuretic activity was measured in saline (20mL/kg, po)-loaded rat as sodium output at 1 mg/kg dose po; format: functional, Urine
In short: (§1)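 Male Sprague–Dawley rats, food withheld 18 h, saline-loaded (20 mL/kg po), then given compound orally as a suspension in 0.5% methyl cellulose; vehicle-dosed controls. Urine collected over 6 h for volume (mL/kg), Na+ and K+ output (μequiv/kg). n = 3 (n = 1 for some vehicle groups); means ± SEM, significance vs vehicle at p < 0.05 / p < 0.01.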

Rattus norvegicus [2] = experiment: Diuretic activity was measured in saline (20mL/kg, po)-loaded rat as sodium output at 10 mg/kg dose po; format: functional, Urine; in short: as §1
Rattus norvegicus [3] = experiment: Diuretic activity was measured in saline (20mL/kg, po)-loaded rat as sodium output at 3.2 mg/kg dose po; format: functional, Urine; in short: as §1
Rattus norvegicus [4] = experiment: Diuretic activity was measured in saline (20mL/kg, po)-loaded rat as potassium output at 1 mg/kg dose po; format: functional, organism-based; design: dose 1 mg/kg; conditions: Urine; in short: as §1
Rattus norvegicus [5] = experiment: Diuretic activity was measured in saline (20mL/kg, po)-loaded rat as potassium output at 10 mg/kg dose po; format: functional, organism-based; design: dose 10 mg/kg; conditions: Urine; in short: as §1
Rattus norvegicus [6] = experiment: Diuretic activity was measured in saline (20mL/kg, po)-loaded rat as potassium output at 3.2 mg/kg dose po; format: functional, organism-based; design: dose 3.2 mg/kg; conditions: Urine; in short: as §1
Rattus norvegicus [7] = experiment: Diuretic activity was measured in saline (20mL/kg, po)-loaded rat as urine volume collected for 6 hr at 10 mg/kg dose po; format: functional; in short: as §1
Rattus norvegicus [8] = experiment: Diuretic activity was measured in saline (20mL/kg, po)-loaded rat as urine volume collected for 6 h at 3.2 mg/kg dose po; format: functional; in short: as §1
Rattus norvegicus [9] = experiment: Diuretic activity was measured in saline (20mL/kg, po)-loaded rat as urine volume collected for 6 hr at 1 mg/kg dose po; format: functional; in short: as §1
[10] = Oral bioavailability in rat (fasted); format: ADME, organism-based; conditions: in vivo
In short: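 Fasted rats given a single oral dose of compound suspended in 0.5% methyl cellulose solution, 3.2 or 10 mg/kg depending on compound, n = 3–4 per group.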

[11] = solubility in water (ug/mL) at 37 degree C.; format: physicochemical; conditions: read-out: S
In short: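 Aqueous solubility measured in water at 37 °C; sodium salt form used for one compound.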

Adenosine A2 receptor = Adenosine A2 receptor (Rattus norvegicus, UniProt P29276+P30543); experiment: Adenosine A2 receptor binding using [3H]CGS-21680 in rat striatal membranes; format: cell membranes, Striatum, Membrane
In short: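 Radioligand displacement of [3H]CGS 21680 from rat striatal membranes. Values are means ± 95% confidence limits from at least three independent experiments.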

Adenosine receptor A1 [12] = molecular target: T1, Adenosine receptor A1 (Rattus norvegicus, UniProt P25099); experiment: Adenosine A1 receptor using [3H][…] in rat cortical membranes; format: cell membranes
T1 sequence (P25099 whole entry): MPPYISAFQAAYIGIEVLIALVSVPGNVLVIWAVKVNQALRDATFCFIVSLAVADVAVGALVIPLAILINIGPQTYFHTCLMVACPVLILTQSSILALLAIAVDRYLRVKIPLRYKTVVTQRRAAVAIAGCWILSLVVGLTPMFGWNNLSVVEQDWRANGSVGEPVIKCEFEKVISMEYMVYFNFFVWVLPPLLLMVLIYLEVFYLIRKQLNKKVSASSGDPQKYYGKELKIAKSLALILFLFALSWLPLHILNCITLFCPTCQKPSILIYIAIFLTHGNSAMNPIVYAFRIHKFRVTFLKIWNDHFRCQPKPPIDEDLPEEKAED

Rattus norvegicus [13] = experiment: Diuretic activity was measured in saline (20mL/kg, po)-loaded rat as sodium output at 0.032 mg/kg dose po; format: functional, Urine; in short: as §1
Rattus norvegicus [14] = experiment: Diuretic activity was measured in saline (20mL/kg, po)-loaded rat as sodium output at 0.1 mg/kg dose po; format: functional, Urine; in short: as §1
Rattus norvegicus [15] = experiment: Diuretic activity was measured in saline (20mL/kg, po)-loaded rat as urine volume collected for 6 hr at 0.032 mg/kg dose po; format: functional; in short: as §1
Rattus norvegicus [16] = experiment: Diuretic activity was measured in saline (20mL/kg, po)-loaded rat as urine volume collected for 6 hr at 0.1 mg/kg dose po; format: functional; in short: as §1
[17] = molecular target: T2, Adenosine receptor A1 (Rattus norvegicus) (UniProt P25099)
T2 sequence (whole entry): T1 sequence (P25099 whole entry)

Adenosine receptor A1 [18] = molecular target: T3, Adenosine receptor A1 (Homo sapiens, UniProt P30542); experiment: Adenosine A1 receptor binding using [3H]DPCPX in human cortical membranes; format: cell membranes
T3 sequence (P30542 whole entry): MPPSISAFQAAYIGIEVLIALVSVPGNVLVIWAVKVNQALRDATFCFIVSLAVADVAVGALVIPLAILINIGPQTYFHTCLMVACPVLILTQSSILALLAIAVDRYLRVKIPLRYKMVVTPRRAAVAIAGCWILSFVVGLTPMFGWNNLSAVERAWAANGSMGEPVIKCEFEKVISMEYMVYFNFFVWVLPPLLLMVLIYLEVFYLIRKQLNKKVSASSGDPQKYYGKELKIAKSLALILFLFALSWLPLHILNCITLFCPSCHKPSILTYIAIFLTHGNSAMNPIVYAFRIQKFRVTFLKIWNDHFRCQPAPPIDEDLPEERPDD

Adenosine receptor A1 [19] = molecular target: T1, Adenosine receptor A1; experiment: Adenosine A1 receptor binding using [3H][…] in rat cortical membranes; format: cell membranes
In short: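 Displacement of [3H]DPCPX binding in rat cortical membranes. Values are means ± 95% confidence limits from at least three independent experiments.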

Rattus norvegicus [20] = experiment: Diuretic activity was measured in saline (20mL/kg, po)-loaded rat as sodium output at 0.32 mg/kg dose po; format: functional, Urine; in short: as §1
Rattus norvegicus [21] = experiment: Diuretic activity was measured in saline (20mL/kg, po)-loaded rat as urine volume collected for 6 hr at 0.32 mg/kg dose po; format: functional; in short: as §1

Structure (SMILES) | Na (Rattus norvegicus [1]) [u equiv kg-1] | Na (Rattus norvegicus [2]) [u equiv kg-1] | K (Rattus norvegicus [4]) [u equiv kg-1] | K (Rattus norvegicus [5]) [u equiv kg-1] | Urine volume (Rattus norvegicus [7]) [mL/kg] | also measured
c1ccc(-c2nn3ccccc3c2-c2ccnnc2)cc1 | 2800 | 5110 | 569 | 907 | 38 | Na (Rattus norvegicus [3]): 3770 u equiv kg-1; K (Rattus norvegicus [6]): 667 u equiv kg-1; Urine volume (Rattus norvegicus [8]): 29.5 mL/kg; Urine volume (Rattus norvegicus [9]): 23.8 mL/kg
O=c1ccc(-c2c(-c3ccccc3)nn3ccccc23)nn1CCO | – | 5930 | – | 942 | 40.4 | –
O=C(O)CCn1nc(-c2c(-c3ccccc3)nn3ccccc23)ccc1=O | 3350 | 5260 | 790 | 901 | 31.4 | Na (Rattus norvegicus [3]): 4860 u equiv kg-1; K (Rattus norvegicus [6]): 904 u equiv kg-1; Urine volume (Rattus norvegicus [8]): 28.1 mL/kg; Urine volume (Rattus norvegicus [9]): 19.1 mL/kg
Oc1ccc(-c2c(-c3ccccc3)nn3ccccc23)nn1 | – | 4640 | – | 826 | 33.3 | –
O=C(O)CCCn1nc(-c2c(-c3ccccc3)nn3ccccc23)ccc1=O | 5260 | 5680 | 967 | 1150 | – | bioavailability [10]: 78%; solubility [11]: 10000 µg/mL (≈ 26.7 mM); Log Ki (Adenosine A2 receptor): -5.92; Ki (Adenosine receptor A1 [12]): 6.61 nM; Na (Rattus norvegicus [13]): 2390 u equiv kg-1; Na (Rattus norvegicus [14]): 3860 u equiv kg-1; Urine volume (Rattus norvegicus [15]): 15.6 mL/kg; Urine volume (Rattus norvegicus [16]): 26.4 mL/kg; UV (Rattus norvegicus [7]): 38.6 mL/kg; Urine volume [17]: 26.4 mL/kg
CCCn1nc(-c2c(-c3ccccc3)nn3ccccc23)ccc1=O | – | 5510 | – | 972 | 36.8 | –
O=c1ccc(-c2c(-c3ccccc3)nn3ccccc23)nn1CCCO | – | 5160 | – | 964 | 37.9 | –
Cn1nc(-c2c(-c3ccccc3)nn3ccccc23)ccc1=O | – | 4870 | – | 891 | 30 | –
O=C(/C=C/c1c(-c2ccccc2)nn2ccccc12)N1CCCC[C@@H]1CCO [FK453] | 3290 | 5820 | 833 | 1070 | 44.4 | bioavailability [10]: 8.8%; solubility [11]: 11.9 µg/mL (≈ 0.0317 mM); Ki (Adenosine receptor A1 [18]): 0.49 nM; Ki (Adenosine receptor A1 [19]): 0.49 nM; Na (Rattus norvegicus [20]): 2350 u equiv kg-1; Na (Rattus norvegicus [3]): 4110 u equiv kg-1; K (Rattus norvegicus [6]): 831 u equiv kg-1; Urine volume (Rattus norvegicus [21]): 18 mL/kg; Urine volume (Rattus norvegicus [8]): 31.9 mL/kg; Urine volume (Rattus norvegicus [9]): 24.6 mL/kg
c1ccc(-c2nn3ccccc3c2-c2ccncc2)cc1 | – | 5110 | – | 975 | 34.2 | –
O=C(O)CCCCn1nc(-c2c(-c3ccccc3)nn3ccccc23)ccc1=O | – | 4510 | – | 977 | 36.3 | –
